Assay [1] is described as follows: Inhibition of pig pancreatic cholesterol esterase preincubated for 5 mins by spectrophotometry. Also noted: species or system Sus scrofa. In short, it runs like this: (§1)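 Porcine CEase in 100 mM sodium phosphate, 100 mM NaCl, pH 7.0, with 6 mM taurocholate (final), 3% acetonitrile, 3% DMSO. Inhibitor pre-mixed with 200 µM pNPB for 5 min at 25 °C. Reaction started with enzyme (10 ng/mL final), A405 followed for 6 min. Rates taken from linear steady-state turnover. Duplicates at five inhibitor concentrations. Residual activity at infinite [I] and IC50 come from non-linear regression of rate versus [I].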

Another assay has as its target Acetylcholinesterase (Electrophorus electricus, UniProt O42275). Put plainly: Inhibition of Electrophorus electricus acetylcholinesterase preincubated for 15 mins by spectrophotometry.
Assay [2] is filed under the species Sus scrofa. Put plainly: Inhibition of pig pancreatic cholesterol esterase assessed as residual enzyme activity at infinite compound concentration preincubated for 5 mins by spectrophotometry. The method, boiled down:
as §1

A short description of assay [3]: Selectivity ratio of IC50 for Electrophorus electricus acetylcholinesterase to IC50 for pig cholesterol esterase. The method, boiled down: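 IC50 ratio taken between two assays. AChE: E. electricus enzyme, 15 min preincubation, ATCh 500 µM with DTNB, read at 412 nm, pH 7.3. Porcine CEase: 10 ng/mL, 5 min preincubation of inhibitor with substrate, pNPB 200 µM with taurocholate 6 mM, read at 405 nm, pH 7.0.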

Assay [4] can be described thus: Mixed inhibition of pig pancreatic cholesterol esterase preincubated for 5 mins by specific velocity plot analysis. Set-up: species or system Sus scrofa. The method, boiled down:
(§2)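 Porcine CEase, pNPB hydrolysis read at 405 nm, 25 °C, pH 7.0 phosphate/NaCl buffer with 6 mM taurocholate. Quadruplicates covered five inhibitor levels (2–10 µM) crossed with five substrate levels (100–300 µM), after a 5 min preincubation. The uninhibited rate at 200 µM substrate was set to 100%. Ki, α and β come from replots of specific velocity using σ/[1+σ], with σ = [S]/Km and a separately determined Km.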

The species named for assay [5] is Sus scrofa. The experiment in a line: Ratio of binding affinity to free pig pancreatic cholesterol esterase to binding affinity to substrate-bound pig pancreatic cholesterol esterase. In short, it runs like this: as §2

A value given as a limit tells only on which side of the number the result lay.

Chain of Acetylcholinesterase (O42275 whole entry): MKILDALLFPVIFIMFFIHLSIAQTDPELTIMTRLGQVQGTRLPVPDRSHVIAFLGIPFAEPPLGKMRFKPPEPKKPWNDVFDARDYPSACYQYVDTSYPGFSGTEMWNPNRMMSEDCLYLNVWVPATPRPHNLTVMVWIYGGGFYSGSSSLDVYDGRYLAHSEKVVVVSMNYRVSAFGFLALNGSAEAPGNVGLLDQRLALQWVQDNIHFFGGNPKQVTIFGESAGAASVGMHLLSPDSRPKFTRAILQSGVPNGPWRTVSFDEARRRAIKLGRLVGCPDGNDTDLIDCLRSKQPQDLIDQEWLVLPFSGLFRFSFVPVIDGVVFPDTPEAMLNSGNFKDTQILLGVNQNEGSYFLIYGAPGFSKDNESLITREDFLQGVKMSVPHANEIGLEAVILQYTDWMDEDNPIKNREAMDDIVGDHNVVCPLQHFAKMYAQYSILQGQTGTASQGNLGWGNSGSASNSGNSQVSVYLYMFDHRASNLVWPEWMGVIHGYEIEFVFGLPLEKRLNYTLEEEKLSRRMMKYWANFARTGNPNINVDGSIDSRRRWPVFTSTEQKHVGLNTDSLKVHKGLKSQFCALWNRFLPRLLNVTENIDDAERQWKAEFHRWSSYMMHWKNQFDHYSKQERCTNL

Usually IC50 stands for the concentration needed to halve the response being measured. Lower therefore signals higher potency. For `CCCc1ccccc1NC(=O)[C@H](CO)NC(=O)c1ccc(/C=C2\SC(=S)NC2=O)cc1`, the IC50 is 31 µM in assay [1] and > 100 µM on Acetylcholinesterase.

As for `CCCc1ccccc1NC(=O)[C@H](Cc1ccc(O)cc1)NC(=O)c1ccc(/C=C2\SC(=S)NC2=O)cc1`, the concentration for half-maximal inhibition (IC50) in assay [1] worked out at 14.5 µM; against Acetylcholinesterase, 57 µM.

`CCCc1ccccc1NC(=O)[C@H](COC(C)(C)C)NC(=O)c1ccc(/C=C2\SC(=O)NC2=O)cc1`: the half-inhibitory concentration (IC50) in assay [1] is 85 µM; against Acetylcholinesterase, 66 µM.

As to `CCCc1ccccc1NC(=O)[C@H](Cc1ccccc1)NC(=O)c1ccc(/C=C2\SC(=O)NC2=O)cc1`, the IC50 in assay [1] was determined as 40 µM; at Acetylcholinesterase, 14 µM.

As to `CCCc1ccccc1NC(=O)[C@H](C)NC(=O)c1ccc(/C=C2\SC(=O)NC2=O)cc1`, the concentration for half-maximal inhibition (IC50) is 54 µM in assay [1] and > 100 µM against Acetylcholinesterase.

In the case of `O=C1NC(=O)/C(=C/c2ccc(C(=O)O)cc2)S1`, the IC50 (in assay [1]; at Acetylcholinesterase) was > 100 µM in each case.

Take `CCCc1ccccc1NC(=O)[C@H](COC(C)(C)C)NC(=O)c1ccc(/C=C2\SC(=S)NC2=O)cc1`: the IC50 in assay [1] amounted to 6.07 µM; against Acetylcholinesterase, 21.6 µM.

Regarding `CCCc1ccccc1NC(=O)[C@H](C)NC(=O)c1ccc(/C=C2\SC(=S)NC2=O)cc1`, the half-inhibitory concentration (IC50) is 50 µM in assay [1] and > 100 µM against Acetylcholinesterase.

For `CCCc1ccccc1NC(=O)[C@H](CO)NC(=O)c1ccc(/C=C2\SC(=O)NC2=O)cc1`, the concentration for half-maximal inhibition (IC50) in assay [1] was 5.7 µM; against Acetylcholinesterase, > 100 µM. For the same compound, the Activity in the assay filed under Sus scrofa [2] was 12%. Moreover, in assay [3], the Ratio IC50 was > 15.

`O=C1NC(=S)S/C1=C\c1ccc(C(=O)O)cc1`: the 50% inhibitory concentration (IC50) (in assay [1]; against Acetylcholinesterase) was > 100 µM each time.

Regarding `CCCc1ccccc1OCC(O)COc1ccc(/C=C2\SC(=O)NC2=O)cc1` (racemic), the IC50 was 5.89 µM in assay [1] and > 100 µM on Acetylcholinesterase. Moreover, in the assay filed under Sus scrofa [2], the Activity is 17%. Moreover, the Ratio IC50 in assay [3] was > 15.

For `O=C1NC(=O)/C(=C/c2ccccc2)S1`, the IC50 (in assay [1]; against Acetylcholinesterase) was > 100 µM throughout.

As to `CCCc1ccccc1NC(=O)[C@H](Cc1ccccc1)NC(=O)c1ccc(/C=C2\SC(=S)NC2=O)cc1`, the half-maximal inhibitory concentration (IC50) was found to be 40 µM in assay [1] and 43 µM against Acetylcholinesterase.

A word on the Ki: it is the equilibrium dissociation constant of an inhibitor or competing ligand from its target. For `CCCc1ccccc1OCC(O)COc1ccc(/C=C2\SC(=S)NC2=O)cc1` (racemic), the IC50 in assay [1] came to 1.76 µM; on Acetylcholinesterase it was 5.14 µM. Also, in the assay filed under Sus scrofa [2], the Activity worked out at 18%. For the same compound, the inhibition constant Ki in assay [4] is 1.22 µM. Besides, the Ratio in the assay filed under Sus scrofa [5] was determined as 5.5.

For the compound `CCCc1ccccc1NC(=O)[C@H](COCc1ccccc1)NC(=O)c1ccc(/C=C2\SC(=S)NC2=O)cc1`, the concentration for half-maximal inhibition (IC50) in assay [1] was 1.44 µM; at Acetylcholinesterase, 25 µM. Also, the Activity in the assay listed under Sus scrofa [2] came out at 25%. For the same compound, the Ratio IC50 in assay [3] was determined as 17.

The values above are taken from ChEMBL document CHEMBL1926649, “New cholesterol esterase inhibitors based on rhodanine and thiazolidinedione scaffolds” (Bioorg Med Chem, 2011).
